# Screening data (PubChem)
# This is a sample that favours compounds with a hit; in the whole collection about 3.4% have one here.
# beta cell repl: inducers of MIN6 beta-cell proliferation, primary screen, ATP luminescence, uHTS; MIN6 cells proliferation, ATPlite luminescence, 48 h; cells starved in 0.2% serum; 100% = growth in 10% serum; proliferation, % at 10 µM; 330,000 compounds, 0.29% hits; AID 2380, 2010;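 active = compounds whose signal lies at least 3.5 SD above the mean of all wells on their plate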;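 also: 0% = DMSO-treated cells in low-serum medium and 100% = 10% serum control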
# m5-HT2A agonist: mouse Htr2a agonists via beta-arrestin recruitment, primary screen, cell-based, luminescence. 5-hydroxytryptamine receptor 2A (Mus musculus), P35363. CHO-K1 mHTR2A beta-arrestin complementation; percent of 30 µM serotonin response. activation, % at 7.6 µM. 360,000 compounds, 0.66% hits. AID 624169, 2012;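 active = activation above a run cutoff, the mean activation of all tested compounds plus 3 SD, cut at about 14% in these data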;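 also: 0% = plate median of compound wells and 100% = 30 µM serotonin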
# ANO1 activ: TMEM16A chloride channel activators or potentiators, primary screen, cell-based, HTS; HEK293 TMEM16A/YFP-H148Q/I152L, iodide quench fluorescence; hits give low values; 340,000 compounds, 0.3% hits; B-score at 10 µM; AID 623877, 2012; Anoctamin-1 (Mus musculus), Q8BHY3;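 active = fluorescence-ratio B-score plate-corrected deviation score at least 3 library SD below zero, with starting fluorescence score within 5 deviations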;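 also: channel opened by trigger with iodide after compound preincubation; score built on the fluorescence ratio of max minus min over baseline; more negative score means more quench and so TMEM16A activation or potentiation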
# MC4R antag cAMP: MC4R antagonists of cAMP signaling, primary screen, cell-based, TR-FRET, antagonist arm of biased-ligand search. MC4R-expressing cells, MTII-stimulated cAMP, LANCE TR-FRET. 360,000 compounds, 0.48% hits. AID 540295, 2011. inhibition, % at 6.5 µM;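 active = inhibition above its plate's cutoff, the mean of tested wells on that plate plus 3 SD, cut at about 29% in these data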;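 also: 0% = Melanotan II alone and 100% = Melanotan II plus saturating MCL0020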
# Target sequence (P32245 whole entry, looked up): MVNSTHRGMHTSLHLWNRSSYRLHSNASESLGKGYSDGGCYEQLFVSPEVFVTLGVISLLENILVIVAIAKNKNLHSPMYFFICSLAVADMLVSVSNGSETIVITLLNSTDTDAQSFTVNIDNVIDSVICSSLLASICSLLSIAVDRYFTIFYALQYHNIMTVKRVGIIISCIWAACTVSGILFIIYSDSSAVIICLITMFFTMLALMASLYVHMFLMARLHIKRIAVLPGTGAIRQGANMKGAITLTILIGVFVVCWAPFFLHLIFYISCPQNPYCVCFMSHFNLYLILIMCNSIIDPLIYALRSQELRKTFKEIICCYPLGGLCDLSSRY
#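 System: U2OS cells stably expressing human melanocortin 4 receptor (MC4R). Reagent: Melanotan II challenge after compound preincubation. Doses: 6.5 µM. Times: 30-min compound, 1-h challenge, 1-h detection, room temperature. Measured by: TR-FRET with Eu-cAMP and labeled anti-cAMP, 671 nm. Replicates: singlicate.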
# MC4R ag barr: MC4R agonists recruiting beta-arrestin, primary screen, cell-based, luminescence, agonist arm of biased-ligand search; Melanocortin receptor 4 (Homo sapiens), P32245; U2OS MC4R beta-arrestin complementation; percent of melanotan II response, DMSO zero; activation, % at 8.9 µM; 360,000 compounds, 0.98% hits;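 active = activation above a per-plate cutoff, the mean activation of sample wells on that plate plus 3 SD, cut at about 8% in these data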
# ANO1 block: TMEM16A chloride channel inhibitors, primary screen, cell-based, HTS. normalized B-score (activity score, 25-100; higher = stronger inhibition) at 10 µM. 310,000 compounds, 1.2% hits. AID 588511, 2011. Anoctamin-1 (Mus musculus), Q8BHY3. HEK293 TMEM16A/YFP iodide influx fluorescence, ionomycin;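 active = ratio plate-corrected score three or more library SD toward inhibition, starting fluorescence score within five deviations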;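 also: score derived from kinetic fluorescence span divided by baseline fluorescence per well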
# * hit, by the source's call; i = inactive; x = no result shown.
SMILES,beta cell repl,m5-HT2A agonist,ANO1 activ,MC4R antag cAMP,MC4R ag barr,ANO1 block
Cc1nn(-c2ccccc2)c(Cl)c1C(=O)NCC1CCCO1 (stereo unspecified),2,2,x,5,0,x
CSCC[C@H](NC(=O)c1cccc(S(=O)(=O)N2CCCCC2)c1)c1nc2ccccc2[nH]1,-4,8,i,5,-1,x
O=C(CBr)c1ccc([N+](=O)[O-])c(CS(=O)(=O)c2ccc(Cl)cc2)c1,-2,-6,i,34*,-3,i
O=c1cc(CN(Cc2ccccc2)Cc2ccccc2)c2ccccc2o1,x,-5,x,x,x,x
CC1CC(=O)c2c(cc3c(-c4c(O)cc(O)c5c(O)c6c(cc45)OC(C)CC6=O)c(O)cc(O)c3c2O)O1 (stereo unspecified),-6,-9,-20*,65*,-2,i
COc1ccc(S(=O)(=O)Nc2ccccc2C(=O)NCc2cccnc2)cc1,-1,-6,i,14,0,i
CN(C(=O)c1ccc(C#N)cc1)c1nnc(-c2cnccn2)s1,0,2,-5.2*,9,0,i
Cc1c(C(N)=O)c(-c2ccccc2)nn1-c1ccccc1,1,3,i,0,-1,i
O=C(N/C(=C\c1ccccc1)C(=O)N1CCCCC1)c1ccco1,0,8,i,15,0,i
CCCCn1c(=O)nc2n(-c3ccccc3C)c3ccccc3cc-2c1=O,-1,-1,i,7,1,25*
CCOC(=O)Cc1ccc(Nc2nc(NCc3ccccc3)nc3ccsc23)cc1,x,-6,x,10,8.5*,x
OCC[C@@H]1C[C@H](O)[C@@H](O)[C@@]2(Cc3ccccc3CO2)O1,4,2,i,4,1,i
O=C(Nc1ccc(Oc2cccnc2)cc1)c1ccc([N+](=O)[O-])cc1,-2,6,i,25,2,i
O=[N+]([O-])c1cccc(S(=O)(=O)Nc2nc3ccccc3nc2Nc2cccc(S(=O)(=O)N3CCCCC3)c2)c1,x,6,-5.3*,14,1,x
O=C(COC(=O)c1ccccc1Br)Nc1ccc2[nH]c(=O)[nH]c2c1,3,0,i,0,-1,i
CN(N=Nc1ccc([N+](=O)[O-])cc1)c1ccccc1,2,0,i,0,8.3*,i
Oc1c(Cl)cc(Cl)cc1/C=N/c1nc(-c2ccc(Cl)cc2)cs1,2,-4,i,34*,-2,i
CCn1c(=O)c2c(n3cnnc13)-c1ccccc1CC21CCCCC1,7,1,-9.6*,3,-1,i
CCCCSc1nc(C)cc(SCC(=O)N/N=C/c2cccc(OC)c2O)n1,-4,1,i,0,1,100*
CCCn1c(CCNc2nc(-c3cccc(Br)c3)cs2)nc2ccccc21,x,0,x,9,8.4*,x
COc1cc(OC)cc(C(=O)NC(=S)N(Cc2ccccc2)C(C)C)c1,-3,-4,i,7,0,i
Cc1cc2nc(-c3ccc(F)cc3)c(CC(C)(C)C)n2c(C)c1Br,x,-3,x,x,x,x
O=C(Nc1ccc(N=Nc2ccccc2)cc1)c1ccccc1Cl,0,1,i,6,9.5*,i
O=C1NC(=Nc2ccccc2Cl)S/C1=C\c1cccc([N+](=O)[O-])c1O,-5,-6,i,8,-3,25*
CCOc1cc(CNCCc2ccc(S(N)(=O)=O)cc2)cc(Cl)c1OCc1ccccc1,-6,-3,i,12,5,25*
SMILES,beta cell repl,m5-HT2A agonist,ANO1 activ,MC4R antag cAMP,MC4R ag barr,ANO1 block
O=C(Nc1ccc(Nc2ccncc2)cc1)c1ccc([N+](=O)[O-])cc1,-6,0,-6.1*,-1,-3,i
Cc1ccc(C(O)c2ncc(-c3cccc(C(F)(F)F)c3)[nH]2)cc1F (stereo unspecified),x,7,x,-1,6,x
CCOC(=O)C1(Cc2cccc(OC)c2)CCN(Cc2ccccc2)CC1,0,0,i,5,1,i
CCN(CC)C(=O)c1sc2nc(-c3cccs3)cc(-c3ccc(Cl)cc3)c2c1N,-4,-5,i,15,-1,i
Nc1nc(-c2ccccc2)nc2nonc12,x,-5,x,-2,-2,x
COc1ccc(-c2ccc(-c3nnn(CC(=O)N4CCOCC4)n3)cc2)cc1,-5,-3,i,0,2,i
COc1ccc(NC(=O)/C(Cl)=C(/Cl)S(=O)Cc2ccccc2)cn1 (stereo unspecified),-4,-5,i,26,-2,i
Cc1c(C(=O)Oc2cccc3ccccc23)cnn1-c1ccccc1,-2,1,i,-1,1,100*
O=[N+]([O-])c1cc(C(F)(F)F)ccc1NCCNC(=S)Nc1ccc(Cl)cc1,-4,-1,i,5,-2,100*
Cc1cc(C)cc(OCC(=O)Nc2nc(-c3cccnc3)cs2)c1,-1,11,i,7,9.2*,i
NS(=O)(=O)c1ccc(NCc2cc(Cl)ccc2OCc2ccc(F)cc2)cc1,-4,-6,i,5,5,25*
O=C(NCCCN1CCOCC1)c1ccc(/C=C2\Oc3ccccc3N(Cc3ccccc3F)C2=O)cc1,-8,4,i,4,8.9*,i
O=C(Nc1cccc(Cl)c1N1CCCC1)c1ccc(Br)o1,-6,-3,i,-1,-2,25*
O=C1CC(N2CCCN(C3CC(=O)N(c4ccc(F)cc4)C3=O)CC2)C(=O)N1c1ccc(F)cc1 (stereo unspecified),-2,-7,-8.6*,5,-2,i
Fc1cccc(NC(=S)NCc2cccnc2)c1,0,-2,i,-5,-1,i
COc1ccc(C(=O)C(C)OC(=O)C2CC3CCCC(C2)C3=O)cc1 (stereo unspecified),x,5,x,9,0,x
CCOC(=O)[C@]12CCCC=C1N(Cc1cccc3ccccc13)C(=O)[C@H](CC(=O)N1CCCC1)C2,x,4,x,x,x,x
